{"source": "paper PMC6554731", "about": "(Bioorganic & medicinal chemistry, 2019)", "key": {"human Ero1α": {"target": "T1, human Ero1α (Homo sapiens, UniProt Q96HE7, C104A/C131A/C166A)", "T1 sequence (Q96HE7 22-468 C104A/C131A/C166A)": "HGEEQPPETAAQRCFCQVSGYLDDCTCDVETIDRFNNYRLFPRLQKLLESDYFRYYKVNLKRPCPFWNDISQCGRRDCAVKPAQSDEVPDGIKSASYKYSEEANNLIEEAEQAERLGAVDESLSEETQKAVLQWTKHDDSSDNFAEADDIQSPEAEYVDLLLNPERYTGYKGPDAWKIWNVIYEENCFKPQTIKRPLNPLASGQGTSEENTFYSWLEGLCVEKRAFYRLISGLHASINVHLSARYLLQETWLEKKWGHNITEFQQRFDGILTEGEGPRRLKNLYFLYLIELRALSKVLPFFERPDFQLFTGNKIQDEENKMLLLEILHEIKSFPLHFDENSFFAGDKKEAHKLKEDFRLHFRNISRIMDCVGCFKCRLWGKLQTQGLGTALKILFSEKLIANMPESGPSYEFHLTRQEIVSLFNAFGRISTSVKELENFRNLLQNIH", "assay": "Amplex Red/Ero1α catalytic assay", "assay_type": "biochemical", "summary_of_the_method": "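Hyperactive His-tagged human Ero1α (residues 22–468) expressed in E. coli BL21(DE3)RIL, Ni-NTA purified, oxidised with ferricyanide, monomeric gel-filtration fraction; 0.0625 mg/mL enzyme with HRP, 25 μM Amplex Red, human PDI (18–479) substrate 0.250–0.008 mg/mL, test compound 200–0.01 μM, 50 mM sodium phosphate pH 7.4; 30 min, 37 °C; fluorescence Ex 530/Em 590; two experiments in triplicate.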"}, "U266 cells [1]": {"tested_on": "U266 cells", "assay": "Annexin V/propidium iodide double-staining assay", "assay_type": "cell-based", "conditions": "25 μM, 18 h", "summary_of_the_method": "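U266 cells exposed to DMSO vehicle or 25 μM test compound for 18 h, then washed in ice-cold PBS and stained with Annexin V-FITC/PI in binding buffer for 15 min at 37 °C in the dark. Flow cytometry counted at least 10,000 cells per sample. Means ± SD from three independent experiments.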"}, "U266 cells [2]": {"tested_on": "U266 cells", "assay": "Western blot analysis of ER stress markers", "assay_type": "cell-based", "conditions": "U266, 2, 4 and 8 h", "summary_of_the_method": "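U266 lysates taken after 2, 4 and 8 h with DMSO or test compound, run on 8–10% SDS-PAGE and transferred to PVDF. Membranes blocked 1 h at room temperature in 5% milk/TBST, probed overnight at 4 °C for p-eIF2α, ATF4, ATF6 and β-actin, then HRP secondary for 1 h. Chemiluminescent detection; n=3 independent assays.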"}, "normal PBMCs": {"tested_on": "normal PBMCs", "assay": "Cell death in normal PBMCs", "assay_type": "cell-based", "conditions": "data not shown"}, "Solubility observations": {"assay": "Solubility observations", "assay_type": "physicochemical"}, "Ero1L": {"tested_on": "Ero1L", "conditions": "cited from earlier work"}}}
{"molecule": "CC1=NN(c2ccccc2)C(=O)/C1=C/c1ccc(-c2cccc(Br)c2)o1", "note": "[AK968]", "values": [{"measurement": "Activity against Ero1L (derivative screen, Supplementary Fig. 2)", "setting": "human Ero1α", "result": "inactive"}]}
{"molecule": "CC1=NN(c2ccc(C)cc2)C(=O)/C1=C/c1ccc(-c2ccc(C(=O)O)cc2)o1", "note": "[AN968]", "values": [{"measurement": "Activity against Ero1L (derivative screen, Supplementary Fig. 2)", "setting": "human Ero1α", "result": "marginally active"}]}
{"molecule": "O=C(O)c1cc(N2N=C(C(F)(F)F)/C(=C/c3ccc(-c4ccccc4)o3)C2=O)ccc1Cl", "note": "[EN460]", "values": [{"measurement": "Mode of Ero1L inhibition", "setting": "human Ero1α; increasing substrate PDI with different EN460 concentrations", "result": "competitive"}, {"measurement": "Km", "setting": "human Ero1α; substrate PDI, with EN460", "result": "increased"}, {"measurement": "Vmax", "setting": "human Ero1α; substrate PDI, with EN460", "result": "largely stated the same"}, {"measurement": "Apoptosis (Annexin V positive cells)", "setting": "U266 cells [1]", "result": "induces apoptosis"}, {"measurement": "ATF4 level", "setting": "U266 cells [2]", "result": "modest increase"}, {"measurement": "full length ATF6 level", "setting": "U266 cells [2]", "result": "reduced levels"}, {"measurement": "p-eIF2α level", "setting": "U266 cells [2]", "result": "robust increase"}, {"measurement": "Cell death in normal PBMCs", "setting": "normal PBMCs", "result": "sufficient to induce cell death"}, {"measurement": "Solubility", "setting": "Solubility observations", "result": "poor solubility"}, {"measurement": "Reachable concentration in vitro", "setting": "Solubility observations; limited by poor solubility", "result": "≤ 200", "unit": "µM"}, {"measurement": "Inhibition of the Ero1L enzyme", "setting": "Ero1L", "result": "low micromolar range"}]}
{"molecule": "[N-]=[N+]=Nc1cccc(-c2ccc(/C=C3/C(=O)N(c4ccc(Cl)c(C(=O)O)c4)N=C3C(F)(F)F)o2)c1", "note": "[PB-10, (E)-5-(4-((5-(3-azidophenyl)furan-2-yl)methylene)-5-oxo-3-(trifluoromethyl)-4,5-dihydro-1H-pyrazol-1-yl)-2-chlorobenzoic acid]", "values": [{"measurement": "Solubility", "setting": "Solubility observations", "result": "comparable in solubility to EN460"}]}
{"molecule": "[N-]=[N+]=Nc1ccc(-c2ccc(/C=C3/C(=O)N(c4ccc(Cl)c(C(=O)O)c4)N=C3C(F)(F)F)o2)cc1", "note": "[PB-11, (E)-5-(4-((5-(4-azidophenyl)furan-2-yl)methylene)-5-oxo-3-(trifluoromethyl)-4,5-dihydro-1H-pyrazol-1-yl)-2-chlorobenzoic acid]", "values": [{"measurement": "Solubility in physiological buffers", "setting": "Solubility observations; e.g. PBS pH 7.4", "result": "less soluble"}]}
